Experiment [1] addresses T1, Adenosine receptor A1 (Homo sapiens) (UniProt P30542).
T1 sequence (whole entry): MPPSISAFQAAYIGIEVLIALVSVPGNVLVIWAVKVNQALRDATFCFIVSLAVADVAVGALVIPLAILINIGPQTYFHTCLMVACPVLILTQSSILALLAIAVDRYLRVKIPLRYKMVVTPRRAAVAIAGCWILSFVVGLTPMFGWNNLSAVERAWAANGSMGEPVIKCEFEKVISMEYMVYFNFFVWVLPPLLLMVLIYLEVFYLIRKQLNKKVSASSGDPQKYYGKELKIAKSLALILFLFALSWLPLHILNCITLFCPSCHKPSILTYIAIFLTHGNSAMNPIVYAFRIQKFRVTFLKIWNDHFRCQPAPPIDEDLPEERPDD
Briefly: Displacement of […] from human adenosine A1 receptor expressed in CHO cells at 10 uM. The experiment is classed as cell-based. Summed up: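 Membranes (50 µg protein) from CHO cells stably expressing hA1 incubated 180 min at 25 °C in 50 mM Tris-HCl, 2 mM MgCl2, 2 U/mL ADA, pH 7.4, with 3 nM [3H]DPCPX and compound at 10 µM. Nonspecific binding defined with 50 µM R-PIA.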

The target in experiment [2] is T2, Adenosine receptor A2a (Homo sapiens, UniProt P29274). Briefly: Displacement of [3H]NECA from human adenosine A2A receptor expressed in CHO cells at 10 uM. The format is cell-based. Summed up: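 Membranes (80 µg) from hA2A-expressing CHO cells incubated 90 min at 25 °C in 50 mM Tris-HCl, 2 mM MgCl2, 2 U/mL ADA, pH 7.4, with 30 nM [3H]NECA and compound at 10 µM. Nonspecific binding defined with 100 µM NECA.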
For orientation: Loss of bound radioactivity is the signal in a displacement assay; it reports binding, not function.

Another experiment has as its target T3, Adenosine receptor A2b (Homo sapiens, UniProt P29275).
T3 sequence (P29275 whole entry): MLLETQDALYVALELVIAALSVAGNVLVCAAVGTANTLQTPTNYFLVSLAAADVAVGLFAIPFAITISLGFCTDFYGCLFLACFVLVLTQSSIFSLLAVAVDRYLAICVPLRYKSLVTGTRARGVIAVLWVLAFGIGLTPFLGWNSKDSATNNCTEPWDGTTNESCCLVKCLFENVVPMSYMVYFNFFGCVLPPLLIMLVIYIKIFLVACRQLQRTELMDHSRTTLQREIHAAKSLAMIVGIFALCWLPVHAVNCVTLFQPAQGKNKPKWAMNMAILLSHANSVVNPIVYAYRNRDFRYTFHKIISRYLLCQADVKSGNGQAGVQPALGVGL
Briefly: Antagonist activity at human adenosine A2B receptor expressed in CHO cells assessed as inhibition of NECA-mediated cAMP accumulation. The experiment is classed as functional, cell-based. Summed up:
(§1)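 hA2B-transfected CHO cells grown 48 h after plating, then preincubated 15 min at 37 °C in DMEM with Ro20-1724 (20 µM) and ADA (1 U/mL). Compound (1 nM–10 µM; single-point 10 µM) given 15 min at 37 °C, then 100 nM NECA. Stopped with 0.4 N HCl, neutralized with KOH. cAMP by competitive binding to bovine adrenal binding protein with [3H]cAMP. Mean ± SEM, four experiments in triplicate.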
On the technique in general: Cyclic AMP is a second messenger, typically raised through Gs and lowered through Gi signalling.

For experiment [3], the target named is T4, Adenosine receptor A2b (Homo sapiens) (UniProt P29275).
T4 sequence (whole entry): T3 sequence (P29275 whole entry)
Briefly: Antagonist activity at human adenosine A2B receptor expressed in CHO cells assessed as inhibition of NECA-mediated cAMP accumulation at 10 uM. The experiment is classed as functional, cell-based. The gist of the method:
as §1

In the next experiment the target is T5, Adenosine receptor A1 (Homo sapiens, UniProt P30542).
T5 sequence (P30542 whole entry): T1 sequence (whole entry)
Briefly: Displacement of […] from human adenosine A1 receptor expressed in CHO cells. The format is cell-based.

Experiment [4] concerns the target T2, Adenosine receptor A2a. Briefly: Displacement of [3H]NECA from human adenosine A2A receptor expressed in CHO cells. The experiment is classed as cell-based.
The target in experiment [5] is T6, Adenosine receptor A3 (Homo sapiens) (UniProt P0DMS8).
T6 sequence (whole entry): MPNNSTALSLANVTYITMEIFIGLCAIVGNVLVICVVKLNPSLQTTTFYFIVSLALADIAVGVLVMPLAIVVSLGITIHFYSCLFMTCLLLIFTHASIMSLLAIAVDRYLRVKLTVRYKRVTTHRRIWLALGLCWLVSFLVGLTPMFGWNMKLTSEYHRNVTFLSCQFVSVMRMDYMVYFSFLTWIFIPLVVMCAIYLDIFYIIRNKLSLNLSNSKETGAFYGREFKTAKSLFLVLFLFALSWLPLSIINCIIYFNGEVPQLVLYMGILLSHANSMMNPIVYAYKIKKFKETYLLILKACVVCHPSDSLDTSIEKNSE
The experiment is described as follows: Displacement of [125I]AB-MECA from human adenosine A3 receptor expressed in CHO cells at 1 uM. The format is cell-based.

inhibition, IC50 and Ki data for 19 molecules are collected here from ChEMBL document CHEMBL1143166, “Derivatives of 4-amino-6-hydroxy-2-mercaptopyrimidine as novel, potent, and selective A3 adenosine receptor antagonists” (J Med Chem, 2008).

As usually defined, the inhibition is the percentage by which the read-out fell short of the control. As a reminder, the IC50 is the midpoint of a concentration-inhibition curve. The term Ki denotes a measure of affinity in units of concentration, obtained from inhibition or displacement. Higher therefore signals lower affinity.

T2 sequence (P29274 whole entry): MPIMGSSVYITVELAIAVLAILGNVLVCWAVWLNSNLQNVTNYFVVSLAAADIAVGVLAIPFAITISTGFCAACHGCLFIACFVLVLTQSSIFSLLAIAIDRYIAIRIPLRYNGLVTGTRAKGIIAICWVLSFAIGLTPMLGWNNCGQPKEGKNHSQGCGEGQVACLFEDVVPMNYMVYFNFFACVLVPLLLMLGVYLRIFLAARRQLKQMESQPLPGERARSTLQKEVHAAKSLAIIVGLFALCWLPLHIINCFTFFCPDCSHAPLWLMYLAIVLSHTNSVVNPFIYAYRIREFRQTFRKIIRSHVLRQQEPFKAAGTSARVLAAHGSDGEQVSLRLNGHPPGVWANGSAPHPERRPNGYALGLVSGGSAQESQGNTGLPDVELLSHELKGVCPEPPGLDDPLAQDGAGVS

Regarding `CCCOc1cc(NC(C)=O)nc(SCc2ccccc2)n1`, the inhibition in experiment [1] is 34%; at Adenosine receptor A2a [2], 23%.
As for `CCSc1nc(NC(C)=O)cc(OCc2ccc(Cl)cc2)n1`, at Adenosine receptor A2b, the IC50 is more than 10000 nM. The inhibition at Adenosine receptor A2a [2] is 56%; in experiment [3], 10%. On Adenosine receptor A1, this molecule came in with a Ki of 4480 nM.
Turning to `CCCCSc1nc(NC(C)=O)cc(OCc2ccc(Cl)cc2)n1`, the values for the inhibition (in experiment [1]; on Adenosine receptor A2a [2]) were 0% and 26%, respectively.
For `CCCSc1nc(NC(C)=O)cc(OCC2CCCCC2)n1`, in that order: 43% and 33%.
For `CCCSc1nc(NC(C)=O)cc(OCCc2ccccc2)n1`, the IC50 at Adenosine receptor A2b was more than 10000 nM. Also, the inhibition on Adenosine receptor A2a [2] turned out to be 27%; in experiment [3] it was 13%. In addition, affinity at Adenosine receptor A1 was put at a Ki of 2080 nM.
Consider `CCCSc1nc(NC(C)=O)cc(OCc2ccc(Cl)cc2Cl)n1`, for which the inhibition in experiment [1] turned out to be 46%; at Adenosine receptor A2a [2] it was 29%.
On to `CCCOc1cc(NC(=O)CC)nc(SC)n1`, for which, on Adenosine receptor A2a [4], the affinity corresponds to a Ki of 398 nM. This molecule also came in with an inhibition in experiment [1] of 19%.
Take `COc1cc(NC(C)=O)nc(SC)n1`: the inhibition came out at 30% in experiment [1], 29% on Adenosine receptor A2a [2] and 49% in experiment [5].
As for `CCCOc1cc(NC(C)=O)nc(SC)n1`, the Ki on Adenosine receptor A2a [4] worked out at 1120 nM. Further, the inhibition in experiment [1] stood at 7%.
On to `CCCSc1nc(NC(C)=O)cc(OC)n1`, for which the inhibition in experiment [1] turned out to be 43%; at Adenosine receptor A2a [2], 10%.
Turning to `CCCSc1nc(NC(C)=O)cc(OCc2ccccc2Cl)n1`, the Ki on Adenosine receptor A2a [4] worked out at 4150 nM; on Adenosine receptor A1, 1840 nM.
Turning to `CCCSc1nc(NC(C)=O)cc(OCc2ccc(Cl)cc2)n1`, the figures for the inhibition (in experiment [1]; at Adenosine receptor A2a [2]; in experiment [3]) were 17%, 43% and 0%, respectively. In addition, the IC50 on Adenosine receptor A2b is more than 10000 nM.
In the case of `CCCOc1cc(NC(=O)CC)nc(SCCC)n1`, the Ki is 71 nM on Adenosine receptor A2a [4] and 1460 nM on Adenosine receptor A1.
For the molecule `CCCSc1nc(NC(C)=O)cc(OCc2ccc(OC)cc2)n1`, at Adenosine receptor A2b, the IC50 is more than 10000 nM. Also, the figures for the inhibition (at Adenosine receptor A2a [2]; in experiment [3]) were 47% and 0%, respectively. The molecule also registered a Ki at Adenosine receptor A1 of 2440 nM.
`CCCSc1nc(NC(C)=O)cc(OCc2cccc(Cl)c2)n1` showed an inhibition on Adenosine receptor A2a [2] of 41%. Also, the Ki at Adenosine receptor A1 came to 582 nM.
For `CCCSc1nc(NC(C)=O)cc(OCc2ccccc2)n1` the same measures were 36% and 2440 nM.
On to `CCCOc1cc(NC(C)=O)nc(SCCC)n1`, for which the inhibition at Adenosine receptor A2a [2] is 30%. Further, the affinity at Adenosine receptor A1, expressed as Ki, was 5470 nM.
For `CCCSc1nc(NC(=O)CC)cc(OC)n1`, the inhibition on Adenosine receptor A2a [2] was found to be 4%. Also, at Adenosine receptor A1, the affinity, expressed as Ki, was 486 nM.
Consider `CCC(=O)Nc1cc(OC)nc(SC)n1`, for which the values for the inhibition (in experiment [1]; on Adenosine receptor A2a [2]; in experiment [5]) were 2%, 21% and 51%, respectively.
